Source: ChEMBL document CHEMBL4368942, “Dual inhibitors of RAF-MEK-ERK and PI3K-PDK1-AKT pathways: Design, synthesis and preliminary anticancer activity studies of 3-substituted-5-(phenylamino) indolone derivatives” (Bioorg Med Chem, 2019)
The source made the active and inactive calls. No cut-off for these calls is given here.

Columns and labels:
[1] = tested on: NCI-H460; experiment: Antiproliferative activity against human NCI-H460 cells after 48 hrs by MTT assay; type: functional, cell-based; conditions: NCI-H460, 48 h
How it was run: (§1)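 Cells grown in DMEM with 10% FBS and penicillin/streptomycin at 37°C, 5% CO2. 2 × 10^5 cells seeded per well in 200 µL medium. Compounds added 30 min after seeding, then 48 h incubation at 37°C. MTT (5 mg/ml stock) added for the last 4 h. Formazan dissolved in DMSO.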

[2] = tested on: A549; experiment: Antiproliferative activity against human A549 cells after 48 hrs by MTT assay; type: functional, cell-based; conditions: A549, 48 h; how it was run: as §1
[3] = tested on: A549; experiment: Induction of apoptosis in human A549 cells assessed as necrotic cells at 5 uM after 12 hrs by Annexin V-FITC/propidium iodide staining-based flow cytometric analysis (reference value: 1.42%); type: functional
How it was run: (§2)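 After 12 h treatment with DMSO as control, A549 cells were harvested by trypsin, washed twice in PBS and resuspended at 1 × 10^6 cells/mL in binding buffer. Annexin V-FITC and PI staining for 30 min at room temperature in the dark. Flow cytometry with 488 nm excitation, FITC read at 530 nm and PI at 670 nm. Quadrant percentages are means of three independent experiments.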

[4] = tested on: A549; experiment: Induction of apoptosis in human A549 cells assessed as necrotic cells at 2.5 uM after 12 hrs by Annexin V-FITC/propidium iodide staining-based flow cytometric analysis (reference value: 1.42%); type: functional; how it was run: as §2
[5] = tested on: A549; experiment: Induction of apoptosis in human A549 cells assessed as viable cells at 2.5 uM after 12 hrs by Annexin V-FITC/propidium iodide staining-based flow cytometric analysis (reference value: 90.6%); type: functional; conditions: A549, 12 h, read-out: Activity; how it was run: as §2
[6] = tested on: A549; experiment: Induction of apoptosis in human A549 cells assessed as viable cells at 5 uM after 12 hrs by Annexin V-FITC/propidium iodide staining-based flow cytometric analysis (reference value: 90.6%); type: functional; conditions: A549, 12 h, read-out: Activity; how it was run: as §2
[7] = tested on: A549; experiment: Induction of apoptosis in human A549 cells assessed as early apoptotic cells at 5 uM after 12 hrs by Annexin V-FITC/propidium iodide staining-based flow cytometric analysis (reference value: 7.19%); type: functional; how it was run: as §2
[8] = tested on: A549; experiment: Induction of apoptosis in human A549 cells assessed as late apoptotic cells at 5 uM after 12 hrs by Annexin V-FITC/propidium iodide staining-based flow cytometric analysis (reference value: 0.76%); type: functional; how it was run: as §2
[9] = tested on: A549; experiment: Induction of apoptosis in human A549 cells assessed as late apoptotic cells at 2.5 uM after 12 hrs by Annexin V-FITC/propidium iodide staining-based flow cytometric analysis (reference value: 0.76%); type: functional; how it was run: as §2
[10] = tested on: A549; experiment: Induction of apoptosis in human A549 cells assessed as early apoptotic cells at 2.5 uM after 12 hrs by Annexin V-FITC/propidium iodide staining-based flow cytometric analysis (reference value: 7.19%); type: functional; how it was run: as §2
[11] = tested on: A549; experiment: Inhibition of RAF/MEK/ERK in human A549 cells assessed as reduction in ERK phosphorylation at 2.5 uM after 8 hrs by Western blot analysis; type: cell-based
How it was run: (§3)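 Western blot with primary antibody in BSA overnight at 4°C. Washes in TBS/0.05% Tween-20, then secondary antibody for 1 h at room temperature. Chemiluminescent detection. p-ERK or p-AKT band density normalized to β-actin loading control versus control. Average of three independent experiments.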

[12] = tested on: A549; experiment: Inhibition of PI3K/PDK1/AKT in human A549 cells assessed as reduction in AKT phosphorylation after 8 hrs by Western blot analysis; type: cell-based; how it was run: as §3
[13] = tested on: A549; experiment: Inhibition of PI3K/PDK1/AKT in human A549 cells assessed as reduction in AKT phosphorylation at 2.5 uM after 8 hrs by Western blot analysis; type: cell-based; how it was run: as §3
[14] = tested on: A549; experiment: Inhibition of RAF/MEK/ERK in human A549 cells assessed as reduction in ERK phosphorylation after 8 hrs by Western blot analysis; type: cell-based; how it was run: as §3
[15] = tested on: A549; experiment: Inhibition of PI3K/PDK1/AKT in human A549 cells assessed as reduction in AKT phosphorylation at 1 uM after 8 hrs by Western blot analysis; type: cell-based; how it was run: as §3
[16] = tested on: A549; experiment: Inhibition of RAF/MEK/ERK in human A549 cells assessed as reduction in ERK phosphorylation at 1 uM after 8 hrs by Western blot analysis relative to control; type: cell-based; how it was run: as §3
[17] = tested on: A549; experiment: Inhibition of PI3K/PDK1/AKT in human A549 cells assessed as remaining AKT phosphorylation level at 1 uM after 8 hrs by Western blot analysis

IC50 [1]	IC50 [2]	SMILES	further results
20.2 µM	3.1 µM	O=C1Nc2ccc(Nc3ccc(Cl)cc3)cc2C1(O)Cc1ccccc1 (configuration not stated)	–
14.6 µM	2.3 µM	O=C1Nc2ccc(Nc3ccccc3Cl)cc2C1(O)Cc1ccccc1 (configuration not stated)	–
24.4 µM	2.8 µM	CCCCC1(O)C(=O)Nc2ccc(Nc3ccc(Cl)cc3)cc21 (configuration not stated)	–
9.1 µM	2 µM	O=C1Nc2ccc(Nc3ccc(C(F)(F)F)cc3)cc2C1(O)Cc1ccccc1 (configuration not stated)	–
> 100 µM	26.3 µM	O=C1Nc2ccc(Nc3ccc(F)cc3)cc2/C1=C\c1ccc2c(c1)OCO2	–
63.6 µM	18.9 µM	Cc1ccc(Nc2ccc3c(c2)C(Cc2ccc4c(c2)OCO4)C(=O)N3)cc1 (configuration not stated)	–
> 100 µM	5.9 µM	CCCCCC1(O)C(=O)Nc2ccc(Nc3ccc(F)cc3)cc21 (configuration not stated)	–
17.2 µM	4.2 µM	CC(C)CCC1(O)C(=O)Nc2ccc(Nc3ccc(C(F)(F)F)cc3)cc21 (configuration not stated)	–
31.6 µM	4.1 µM	Cc1ccc(Nc2ccc3c(c2)C(O)(Cc2ccccc2)C(=O)N3)cc1 (configuration not stated)	–
31.8 µM	7.5 µM	CCCCC1(O)C(=O)Nc2ccc(Nc3ccc(C)cc3)cc21 (configuration not stated)	–
> 100 µM	> 30 µM	O=C1Nc2ccc(Nc3ccc(F)cc3)cc2C1Cc1ccc2c(c1)OCO2 (configuration not stated)	–
55.3 µM	6.6 µM	Cc1ccc(Nc2ccc3c(c2)C(CCC(C)C)C(=O)N3)cc1 (configuration not stated)	–
30.3 µM	5.4 µM	CCCCCCC1(O)C(=O)Nc2ccc(Nc3ccc(Cl)cc3)cc21 (configuration not stated)	–
12 µM	2.3 µM	CCCCC1(O)C(=O)Nc2ccc(Nc3ccc(C(F)(F)F)cc3)cc21 (configuration not stated)	–
> 100 µM	18.6 µM	CCCCCCC1(O)C(=O)Nc2ccc(Nc3ccc(OC)cc3)cc21 (configuration not stated)	–
80.4 µM	24.9 µM	O=C1Nc2ccc(Nc3ccc(F)cc3)cc2C1(O)Cc1ccc2c(c1)OCO2 (configuration not stated)	–
50.9 µM	7.4 µM	CC(C)C/C=C1/C(=O)Nc2ccc(Nc3ccc(Cl)cc3)cc21	–
26.6 µM	3 µM	O=C1Nc2ccc(Nc3ccc(Cl)cc3)cc2C1(O)Cc1ccc2c(c1)OCO2 (configuration not stated)	–
> 100 µM	> 30 µM	COc1ccc(Nc2ccc3c(c2)C(O)(Cc2ccccc2)C(=O)N3)cc1 (configuration not stated)	–
14.7 µM	11.9 µM	Cc1ccc(Nc2ccc3c(c2)C(O)(Cc2ccc4c(c2)OCO4)C(=O)N3)cc1 (configuration not stated)	–
40.8 µM	1.9 µM	CCCCCC1(O)C(=O)Nc2ccc(Nc3ccc(Cl)cc3)cc21 (configuration not stated)	Activity [3]: 1.82%; Activity [4]: 2.31%; viability at 2.5 µM [5]: 83.2%; viability at 5 µM [6]: 72.3%; Activity [7]: 20.3%; Activity [8]: 5.65%; Activity [9]: 2.57%; Activity [10]: 11.9%
19 µM	3.6 µM	CCC/C=C1/C(=O)Nc2ccc(Nc3ccc(C)cc3)cc21	–
18.2 µM	1.8 µM	O=C1Nc2ccc(Nc3ccc(C(F)(F)F)cc3)cc2C1(O)Cc1ccc2c(c1)OCO2 (configuration not stated)	Activity [3]: 1.7%; Activity [4]: 2.25%; inhibition [11]: Active; viability at 2.5 µM [5]: 82.7%; viability at 5 µM [6]: 65.3%; Activity [7]: 25.5%; Activity [8]: 7.57%; inhibition [12]: Dose-dependent effect; inhibition [13]: Active; Activity [9]: 3.39%; Activity [10]: 11.6%; inhibition [14]: Dose-dependent effect

IC50 [1]	IC50 [2]	SMILES	further results
13.5 µM	15 µM	O=C1Nc2ccc(Nc3ccc(Cl)cc3)cc2/C1=C\c1ccccc1	–
–	5.2 µM	Cn1cnc2c(F)c(Nc3ccc(Br)cc3Cl)c(C(=O)NOCCO)cc21 [SELUMETINIB]	inhibition [15]: inactive; inhibition [16]: 65%
22.7 µM	12.5 µM	Cc1ccc(Nc2ccc3c(c2)C(O)(CCC(C)C)C(=O)N3)cc1 (configuration not stated)	–
> 100 µM	8.1 µM	CCCCCC1(O)C(=O)Nc2ccc(Nc3ccc(C)cc3)cc21 (configuration not stated)	–
16.3 µM	2.2 µM	CCCCCC1(O)C(=O)Nc2ccc(Nc3ccc(C(F)(F)F)cc3)cc21 (configuration not stated)	–
45.5 µM	28.2 µM	Cc1ccc(Nc2ccc3c(c2)/C(=C\C2CCCCC2)C(=O)N3)cc1	–
> 100 µM	16.7 µM	Cc1ccc(Nc2ccc3c(c2)/C(=C\c2ccc4c(c2)OCO4)C(=O)N3)cc1	–
32.5 µM	6.5 µM	CCCCC1(O)C(=O)Nc2ccc(Nc3ccc(F)cc3)cc21 (configuration not stated)	–
50.7 µM	12 µM	CCCCCCC1(O)C(=O)Nc2ccc(Nc3ccc(F)cc3)cc21 (configuration not stated)	–
25 µM	2.7 µM	CC(C)CCC1(O)C(=O)Nc2ccc(Nc3ccc(Cl)cc3)cc21 (configuration not stated)	–
24.6 µM	3.1 µM	O=C1Nc2ccc(Nc3ccc(Cl)cc3)cc2/C1=C\c1ccc2c(c1)OCO2	–
–	8.1 µM	NC1(c2ccc(-c3nc4ccn5c(=O)[nH]nc5c4cc3-c3ccccc3)cc2)CCC1 [MK-2206]	inhibition [16]: Active; remaining p-AKT level [17]: 33%
> 100 µM	> 30 µM	Cc1ccc(Nc2ccc3c(c2)C(CC2CCCCC2)C(=O)N3)cc1 (configuration not stated)	–
48.7 µM	2 µM	CC(C)CCC1C(=O)Nc2ccc(Nc3ccc(Cl)cc3)cc21 (configuration not stated)	–
16.8 µM	5.7 µM	CC(C)CCC1(O)C(=O)Nc2ccc(Nc3ccc(F)cc3)cc21 (configuration not stated)	–
16.2 µM	8 µM	CCCCCC1(O)C(=O)Nc2ccc(Nc3ccc(OC)cc3)cc21 (configuration not stated)	–
18.8 µM	2.8 µM	CCCCCCC1(O)C(=O)Nc2ccc(Nc3ccc(C(F)(F)F)cc3)cc21 (configuration not stated)	–
> 100 µM	12.1 µM	CCCCCCC1(O)C(=O)Nc2ccc(Nc3ccc(C)cc3)cc21 (configuration not stated)	–
18.1 µM	3 µM	O=C1Nc2ccc(Nc3ccc(F)cc3)cc2C1(O)Cc1ccccc1 (configuration not stated)	–
13.2 µM	2.4 µM	O=C1Nc2ccc(Nc3ccc(Cl)cc3)cc2/C1=C\C1CCCCC1	–
36.7 µM	6 µM	O=C1Nc2ccc(Nc3ccc(Cl)cc3)cc2C1Cc1ccc2c(c1)OCO2 (configuration not stated)	–
> 100 µM	16.6 µM	O=C1Nc2ccc(Nc3ccc(Cl)cc3)cc2C1CC1CCCCC1 (configuration not stated)	–
